Results of several laboratories.
Each line is one published result; the experiments were not run side by side.

Structure (SMILES) | cell line | effect on | action | method | time | IC50
COC(=O)CCC1=CC2C=CC=CC1C2C1CCCCC1=O (centres unmarked) | Jurkat | cell growth or viability |  | flow cytometry |  | 159 nM
C[C@H](Nc1ncnc2nc[nH]c12)c1cc2cccc(Cl)c2c(=O)n1-c1ccccc1 | CD4+ T | lymphocyte proliferation | inhibitor |  |  | 100 nM
O=C(O)c1cc(O)c(O)c(O)c1 | PaCa-2 | cell growth or viability |  | MTT |  | 17500 nM
COc1cc(Nc2nccc(-c3cnn4nc(OC)ccc34)n2)cc(C(F)(F)F)c1 | LN-229 | cell growth or viability |  | ATP luminescence |  | 580 nM
FC(F)(F)c1ccc(C(c2c[nH]c3ccccc23)c2c[nH]c3ccccc23)cc1 | LNCaP | cell growth or viability |  | MTT | 48 h | 13000 nM
CN1CCN(c2ccc3nc(-c4c(N)c5c(F)cccc5[nH]c4=O)[nH]c3c2)CC1 | SW780 | cell growth or viability |  | MTT | 5 days | 450 nM
COc1cc(-c2oc3cc(O)cc(O)c3c(=O)c2O)ccc1O | SW780 | cell growth or viability |  | ATP luminescence | 72 h | 12500 nM
COc1cc2c(=O)n(CCN(C)C)c3c4cc5c(cc4ncc3c2cc1OC)OCO5 | RPMI 8402 | cell growth or viability |  | MTT | 96 h | 2 nM
COc1cc2c(Oc3ccc(NC(=O)C4(C(=O)Nc5ccc(F)cc5)CC4)cc3F)ccnc2cc1OCCCN1CCOCC1 | Rh4 | cell growth or viability |  |  | 72 h | 220 nM
COc1cccc2c1C(=O)c1c(O)c3c(c(O)c1C2=O)C[C@@](O)(C(=O)CO)C[C@@H]3O[C@H]1C[C@H](N)[C@H](O)[C@H](C)O1 | MIA PaCa-2 | cell growth or viability |  | MTS | 48 h | 49 nM
CC(=O)OCCC1=CC2C=CC=CC1C2C1CCCCC1=O (centres unmarked) | Jurkat | cell growth or viability |  | flow cytometry |  | 64 nM
O=C(O)c1ccc(C(c2c[nH]c3ccccc23)c2c[nH]c3ccccc23)cc1 | LNCaP | cell growth or viability |  | MTT | 48 h | 21000 nM
O=C1CCCCC1C1C2C=CC=CC1/C(=C/c1ccccc1)C2 (centres unmarked) | Jurkat | cell growth or viability |  | flow cytometry |  | 82 nM
CC(=O)c1cccc(/N=N/c2cc(/C=C/C(=O)O)ccc2O)c1 | PaCa-2 | cell growth or viability |  | MTT |  | > 50000 nM
Cc1c[nH]c(/C=C2\C(=O)Nc3ccccc32)c1CCC(=O)O | SW780 | cell growth or viability |  | MTT | 5 days | 6000 nM
COc1c2c(cc3c1OCO3)[C@]13C=C[C@H](OC)C[C@H]1N(C2)C[C@H]3OC(=O)c1cccc(C)c1 | MOLT-4 | cell growth or viability |  | WST-1 |  | > 10000 nM

Structure (SMILES) | cell line | effect on | action | method | time | IC50
c1ccc(CNCc2cc3c(-c4ccccc4)n[nH]c3c(Nc3ccccc3)n2)cc1 | MIA PaCa-2 | cell growth or viability |  | MTS | 48 h | 2600 nM
O=c1c(O[C@@H]2O[C@H](CO)[C@H](O)[C@H](O)[C@H]2O)c(-c2ccc(O)c(O)c2)oc2cc(O)cc(O)c12 | SW780 | cell growth or viability |  | ATP luminescence | 72 h | 136000 nM
Oc1ccc(C(c2c[nH]c3ccccc23)c2c[nH]c3ccccc23)cc1 | LNCaP | cell growth or viability |  | MTT | 48 h | > 100000 nM
CC(C)(C)OC(=O)NCCOc1cc(NC(=O)c2cnccn2)c2ncccc2c1 | MIA PaCa-2 | cell growth or viability |  | MTT | 72 h | < 1000 nM
Cn1cc(C(c2cccc(/C=C/C(=O)O)c2)c2cn(C)c3ccccc23)c2ccccc21 | LNCaP | cell growth or viability |  | MTT | 48 h | > 20000 nM
O=c1c(O)c(-c2ccc(O)c(O)c2)oc2cc(O)cc(O)c12 | SW780 | cell growth or viability |  | ATP luminescence | 72 h | 43400 nM
O=C(O)/C=C/c1ccc(O)c(O)c1 | PaCa-2 | cell growth or viability |  | MTT |  | 5100 nM
OC[C@H]1O[C@@H](Oc2cc3c(O)cc(O)cc3[o+]c2-c2ccc(O)c(O)c2)[C@H](O)[C@@H](O)[C@H]1O | SW780 | cell growth or viability |  | ATP luminescence | 72 h | 84500 nM
CC(C)C[C@H](NC(=O)[C@H](Cc1ccccc1)NC(=O)c1cnccn1)B(O)O | COV434 | cell growth or viability |  | ATP luminescence |  | 16 nM
C#Cc1cccc(Nc2ncnc3cc(OCCOC)c(OCCOC)cc23)c1 | PaCa-2 | cell growth or viability |  | MTT |  | 60 nM
COc1nc(OCc2cccc(-c3ccccc3)c2C)ccc1CNCCNC(C)=O | MC-38 | cell growth or viability |  | MTT |  | 2900 nM
CC(C)n1cc(C(c2ccc(/C=C/C(=O)O)s2)c2cn(C(C)C)c3ccccc23)c2ccccc21 | LNCaP | cell growth or viability |  | MTT | 48 h | 26000 nM
COc1cc2nccc(Oc3ccc(NC(=O)C4(C(=O)Nc5ccc(F)cc5)CC4)cc3)c2cc1OC | Rh4 | cell growth or viability |  |  | 72 h | 3090 nM
COc1ccc(C(=O)O[C@@H]2CN3Cc4c(cc5c(c4OC)OCO5)[C@@]24C=C[C@H](OC)C[C@@H]34)cc1OC | MOLT-4 | cell growth or viability |  | WST-1 |  | 7400 nM
C[C@@H](Oc1cc(-c2cnn(C3CCNCC3)c2)cnc1N)c1c(Cl)ccc(F)c1Cl | Rh4 | cell growth or viability |  |  | 72 h | 580 nM
CCCCC1=CC2C=CC=CC1C2C1CCCCC1=O (centres unmarked) | Jurkat | cell growth or viability |  | flow cytometry |  | 37 nM
